# Screening data from PubChem BioAssay.
# MrgX1 antag – human MrgX1 receptor antagonism, primary screen. Q96LB2. MRGX1-HEK293 calcium flux, Fluo-4, BAM8-22 antagonism; stronger effect = lower value. B-score at 10 µM. hit rate 1.3% among 310,000;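 active = calcium-response B-score plate-corrected more than 3 library SD below zero, starting fluorescence within 5 deviations, no agonist response on first addition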;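 note: peak minus trough fluorescence over baseline after final BAM8-22 challenge near maximal dose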
# Target sequence (Q96LB2 whole entry, looked up): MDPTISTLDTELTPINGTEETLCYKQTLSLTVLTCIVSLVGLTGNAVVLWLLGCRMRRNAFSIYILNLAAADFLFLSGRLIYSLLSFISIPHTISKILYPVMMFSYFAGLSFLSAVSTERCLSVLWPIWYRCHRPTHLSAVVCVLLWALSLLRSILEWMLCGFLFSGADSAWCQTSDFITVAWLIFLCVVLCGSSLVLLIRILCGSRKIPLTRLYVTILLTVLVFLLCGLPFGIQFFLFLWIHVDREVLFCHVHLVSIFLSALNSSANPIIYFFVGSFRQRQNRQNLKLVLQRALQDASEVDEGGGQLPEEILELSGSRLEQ
# RGS4 pot – potentiators or activators of RGS4; HEK293 M3R/inducible RGS4, carbachol calcium flux Fluo4; stronger effect = lower value; B-score at 10 µM; hit rate 0.92% among 310,000; AID 463111;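 active = B-score of the integrated calcium signal more than 4 SD below the library mean, with starting fluorescence not abnormally high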;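 note: negative B-score means reduced calcium response which marks RGS4 activation or potentiation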
#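 System – HEK293 FlpIn-TREx cells, stable M3R, doxycycline-inducible RGS4 · Reagent – ECmax carbachol challenge · Times – compound preincubation 20 min at room temperature before agonist · Technique – Fluo4 fluorescence kinetic imaging of calcium · Measure – B score of integrated Fluo4 ratio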
# MrgX1 ag – activates human MrgX1 receptor signaling. Q96LB2. MrgX1-HEK293 cells, Fluo-4 calcium fluorescence, agonist mode; stronger effect = higher value. AID 588627. B-score at 10 µM. hit rate 0.44% among 310,000;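 active = calcium response B-score plate-corrected fluorescence ratio at least 3 library SD, with starting fluorescence B-score inside 5 SD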
#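 Assay system: stable human MrgX1 HEK293 cell line. Quantity: 15,000 cells per well. Schedule: cells plated overnight, dye loaded 0.5 h 37 °C, 0.5 h room temperature. Detection: Fluo-4 NW calcium-flux fluorescence, kinetic read. Read-out basis: peak-minus-minimum fluorescence over baseline, converted to B scores. Control set: positive and negative control wells on each plate.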
# MrgX1 allo act – human MrgX1 positive allosteric modulation, primary screen. Q96LB2. MrgX1-HEK293, Fluo-4 calcium flux, FDSS; stronger effect = higher value. B-score at 10 µM. hit rate 0.63% among 310,000. AID 588675;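 active = plate-corrected calcium response at least 3 library SD above typical, normal starting fluorescence, not activating the receptor alone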;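 note: compound read alongside a low EC10 to EC30 dose of BAM8-22 agonist; peak minus trough fluorescence over baseline measured at the second addition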
# RGS4 block – human RGS4 inhibition; P49798; hit rate 0.45% among 310,000; HEK293 M3R/RGS4 inducible, Fluo-4 calcium flux; stronger effect = higher value; triggered by carbachol at its EC20; B-score at 10 µM;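 active = B-score, a plate-corrected calcium signal, over three deviations above library mean, with baseline fluorescence within five deviations of library mean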;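 note: RGS4 expression induced by doxycycline in cells with stable M3 receptor; B-score is computed from the integrated fluorescence ratio over baseline after carbachol; higher B-score means a larger calcium signal and so more RGS4 inhibition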
# Target sequence (P49798 whole entry, looked up): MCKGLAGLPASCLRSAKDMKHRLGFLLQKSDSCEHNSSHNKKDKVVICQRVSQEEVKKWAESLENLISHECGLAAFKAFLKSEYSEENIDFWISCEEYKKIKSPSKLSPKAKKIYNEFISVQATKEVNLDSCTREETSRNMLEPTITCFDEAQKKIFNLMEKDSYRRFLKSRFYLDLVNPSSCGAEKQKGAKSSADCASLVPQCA
# RGS4 block valid – validation of RGS4 inhibitors | hit rate 65% among 1,700 | AID 492999 | calcium response, % at 10 µM | HEK293 M3R/RGS4, carbachol calcium Fluo-4 fluorescence; carbachol added at its EC20; 0 = buffer wells, 100 = carbachol control | shares compounds with RGS4 block;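 active = duplicate-averaged calcium response above the buffer-only control mean plus 5 SD of those controls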;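 note: integrated fluorescence ratio F max minus min over baseline F0; higher response in RGS4-induced cells means RGS4 inhibition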
# M3R Ca ctr – non-induced cell nonspecific activity of RGS4 inhibitors; HEK293 M3R non-induced, carbachol calcium Fluo-4; submaximal (EC20) carbachol stimulus; buffer wells 0%, carbachol control wells 100%; hit rate 20% among 1,900; shares compounds with RGS4 block; AID 493000; activity (percent), % at 10 µM; call rule not given here;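 note: RGS4 induction absent so cells express M3R without RGS4; higher means more calcium signal and flags a non-specific hit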
# RGS4 inh ctr2 – second counter-screen for RGS4 inhibitors: non-induced cells without carbachol; shares compounds with RGS4 block; HEK293 M3R/RGS4 non-induced, Fluo-4 calcium, no carbachol; normalised: buffer wells 0%, carbachol wells 100%; calcium response (agonist-mode artifact), % at 10 µM; hit rate 22% among 1,900; AID 493001;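 active = duplicate-averaged calcium rise in uninduced cells above buffer wells' mean plus 5 SD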
# * = called active by the depositor; i = inactive; · = no result shown. In the library only some 3.5% were active in any assay of this set; here they are far more common.
SMILES,MrgX1 antag,RGS4 pot,MrgX1 ag,MrgX1 allo act,RGS4 block,RGS4 block valid,M3R Ca ctr,RGS4 inh ctr2
CCOC(=O)c1c(C)[nH]c(N=Nc2cccc(OC)c2)c1C,i,i,i,i,i,·,·,·
CCOc1ccc(/C=C2\SC(=S)N(N3C(=O)C4CC4C3=O)C2=O)cc1 (stereo not drawn),i,i,i,i,i,·,·,·
Nc1nc(Nc2cccc(Cl)c2)nc(NCCO)c1[N+](=O)[O-],i,i,i,i,i,·,·,·
NNc1nc(-c2ccccc2)nc(-c2ccccc2)c1Br,i,i,i,i,i,·,·,·
CCOC(=O)c1sc(N2C(=O)C(O)=C(C(=O)c3ccc(C)o3)C2c2cccc([N+](=O)[O-])c2)nc1C (stereo not drawn),i,i,i,i,7.3*,24%*,i,i
N#Cc1ccc(COC(=O)c2ccc(N3CCCC3)c([N+](=O)[O-])c2)cc1,i,i,i,i,i,·,·,·
CC(=O)c1ccc(-n2c(=O)[nH]c(=O)c3c(N)c(C(=O)c4ccc(Cl)cc4)sc32)cc1,i,i,i,i,i,·,i,i
N#CC1=C(N)C(C#N)(C#N)C2(C(=O)Nc3ccccc32)C2CCCC=C12 (stereo not drawn),i,i,i,i,5.4*,24%*,31%*,i
CC1=NN(Cc2ccccc2)C(=O)C1C(c1ccncc1)C(C#N)C#N (stereo not drawn),i,i,i,i,4.8*,7.5%*,i,i
O=[N+]([O-])/C=C/c1cn(Cc2ccccc2)c2ccccc12,i,i,i,i,16*,35%*,i,88%*
CCn1c(SCC(=O)OC2CCCCC2)nc2ccccc2c1=O,i,i,i,i,5.5*,14%*,i,i
C/C(=N\NC(=O)c1ccc(Cn2cc(Br)cn2)o1)c1cccc(NC(=O)C(C)C)c1,i,i,i,i,i,·,·,·
COCCN(C(=O)COC(=O)c1cccs1)c1c(N)n(Cc2ccccc2)c(=O)[nH]c1=O,i,i,i,i,i,·,·,·
Cc1cccc(Nc2nc(N)c([N+](=O)[O-])c(NCc3ccco3)n2)c1,i,i,i,i,i,i,i,i
CC1CCN(Cc2c(O)ccc3c(=O)c(-c4nc5ccccc5s4)c(N)oc23)CC1,i,i,i,i,6.3*,12%*,i,i
c1ccc(Oc2cc(-n3cncn3)ncn2)cc1,i,i,i,i,i,·,·,·
CC(=O)Nc1ccc2[nH]c3ccccc3c2c1,i,i,i,i,i,·,·,·
O=C(C1CCC1)N1CCc2cc(S(=O)(=O)NC3CCCC3)ccc21,i,i,i,i,i,·,·,·
Cc1ccc(C2CC(c3ccccc3OC(F)F)Nc3ncnn32)cc1 (stereo not drawn),i,i,i,i,i,·,i,i
COc1cc(/C=C2\C(=O)NN(c3ccccc3)C2=O)ccc1OCC(N)=O,i,i,i,i,i,·,·,·
O=C1c2cccc3c([N+](=O)[O-])c(O)cc(c23)C(=O)N1Nc1ccccc1,i,i,i,i,6.3*,12%*,i,i
CC1=NN(c2cccc(C(=O)O)c2)C(=O)/C1=C\C=C/c1ccccc1,·,i,·,·,34*,80%*,59%*,i
CN1C2CCC1CC(OC(=O)C(CO)c1ccccc1)C2 (stereo not drawn),i,·,i,i,·,·,·,·
Nc1nc(Nc2cccc(F)c2)nc(NCc2ccco2)c1[N+](=O)[O-],i,i,i,i,i,i,i,i
Cn1c(N)c(C(=O)COC(=O)CC(NC(=O)c2ccccc2Cl)c2ccccc2)c(=O)n(C)c1=O (stereo not drawn),i,i,i,i,i,·,·,·
SMILES,MrgX1 antag,RGS4 pot,MrgX1 ag,MrgX1 allo act,RGS4 block,RGS4 block valid,M3R Ca ctr,RGS4 inh ctr2
COC(=O)Cc1[nH]nc2c1C1(C(=O)N(Cc3ccc(Cl)cc3)c3ccccc31)C(C#N)=C(N)O2 (stereo not drawn),i,i,i,i,5.1*,6.5%*,i,i
N#Cc1c(N)nc(SCc2ccccn2)c(C#N)c1-c1cccs1,i,i,i,i,4.7*,9.0%*,42%*,i
NNc1nc(Nc2ccccc2)nc(N2CCCCC2)n1,i,i,i,i,i,i,i,i
Cc1ccc(C)c(/C=C/C(=O)c2ccccc(=O)c2O)c1,i,i,i,i,7.5*,14%*,i,40%*
COc1ccc(NC(=O)N2CCNC(=O)C2CC(=O)Nc2ccc(F)cc2)cc1 (stereo not drawn),i,i,i,i,i,i,i,i
Oc1c(Cl)cc(Cl)c2c1NCCC2,·,i,·,·,9.3*,64%*,i,i
CC(=O)Nc1ccc(S(=O)(=O)NCc2ccc(C(=O)NCc3ccc(Cl)cc3)cc2)cc1,i,i,i,i,i,·,·,·
CCOC(=O)C1CCN(Cc2cc(=O)oc3cc(C)ccc23)CC1,i,i,i,i,5.5*,i,i,i
COc1ccc(-c2csc(Nc3cc(C)ccn3)n2)cc1C,i,i,i,i,9.8*,34%*,39%*,i
O=S(=O)(/N=C(\Sc1ccccc1)c1ccccc1)c1ccc(Cl)cc1,i,i,i,i,i,·,i,27%*
O=C(N/N=C/c1cccc(OCC(=O)N2CCCC2)c1)C(=O)Nc1ccccc1F,i,i,i,i,i,·,·,·
Cc1ccsc1C=C1C(=O)c2ccccc2C1=O,i,i,i,i,i,·,·,·
Cc1ccc(S(=O)(=O)N2CCN(C(=O)C3CCN(C(=O)c4ccc(F)cc4)CC3)CC2)c(C)c1,i,i,i,i,i,·,·,·
CCN(CC)CCNc1ccnc2cc(Cl)ccc12,i,i,i,i,i,·,·,·
